Assay [1] concerns the target Ionotropic glutamate receptor NMDA 1/2D (Rattus norvegicus) (UniProt P35439+Q62645). The assay can be described thus: Positive allosteric modulation of recombinant rat GluN1/GluN2D receptor expressed in xenopus laevis oocyte assessed as potentiation of glutamate and glycine-induced current response at 30 uM at holding potential -40mV by two electrode voltage clamp method relative to control. The method, boiled down: (§1)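 Two-electrode voltage clamp at -40 mV, 23°C, pH 7.4 Ba²⁺ recording solution, on Xenopus oocytes expressing rat NMDA receptors. Currents were evoked by 100 µM glutamate plus 30 µM glycine, with compound co-applied (DMSO 0.05–0.5% final). Each compound used at least 4 oocytes from at least 2 frogs.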

Assay [2] has as its target Glutamate NMDA receptor; Grin1/Grin2c (Rattus norvegicus) (UniProt P35439+Q00961). Description: Positive allosteric modulation of recombinant rat GluN1/GluN2C receptor expressed in xenopus laevis oocyte assessed as potentiation of glutamate and glycine-induced current response at 30 uM at holding potential -40mV by two electrode voltage clamp method relative to control. The method, boiled down:
as §1

Assay [3] deals with Glutamate NMDA receptor; Grin1/Grin2b (Rattus norvegicus, UniProt P35439+Q00960). Description: Positive allosteric modulation of recombinant rat GluN1/GluN2B receptor expressed in xenopus laevis oocyte assessed as potentiation of glutamate and glycine-induced current response at holding potential -40mV by two electrode voltage clamp method. The procedure, abridged:
as §1

For assay [4], the target named is Glutamate NMDA receptor; Grin1/Grin2c (Rattus norvegicus, UniProt P35439+Q00961). The assay can be described thus: Positive allosteric modulation of recombinant rat GluN1/GluN2C receptor expressed in xenopus laevis oocyte assessed as potentiation of glutamate and glycine-induced current response at holding potential -40mV by two electrode voltage clamp method. The method, boiled down:
as §1

Assay [5] has as its target Glutamate NMDA receptor; Grin1/Grin2b (Rattus norvegicus) (UniProt P35439+Q00960). The assay can be described thus: Positive allosteric modulation of recombinant rat GluN1/GluN2B receptor expressed in xenopus laevis oocyte assessed as potentiation of glutamate and glycine-induced current response at 30 uM at holding potential -40mV by two electrode voltage clamp method relative to control. The method, boiled down: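 Two-electrode voltage clamp at -40 mV, 23°C, pH 7.4 Ba²⁺ recording solution, on Xenopus oocytes expressing rat NMDA receptors. Currents were evoked by 100 µM glutamate plus 30 µM glycine, with compound co-applied (DMSO 0.05–0.5% final). […] Each compound used at least 4 oocytes from at least 2 frogs.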

The target of assay [6] is Ionotropic glutamate receptor NMDA 1/2D (Rattus norvegicus, UniProt P35439+Q62645). Description: Positive allosteric modulation of recombinant rat GluN1/GluN2D receptor expressed in xenopus laevis oocyte assessed as potentiation of glutamate and glycine-induced current response at holding potential -40mV by two electrode voltage clamp method. The procedure, abridged:
as §1

Each structure is given as a SMILES string.

In the case of `CCOc1ccc(OCC2c3ccc(OC(C)C)cc3CCN2C(=O)c2cccc(Br)c2)cc1` (stereo not given), the Activity in assay [1] is 98%; in assay [2], 133%; in assay [5], 136%. Moreover, the Emax in assay [2] turned out to be 135%; in assay [5] it was 137%. Also, the EC50 in assay [3] was determined as 3400 nM; in assay [4], 1800 nM.
Take `CCOc1ccc(OCC2c3ccc(OC(C)C)cc3CCN2C(=O)c2ccccc2)cc1` (stereo not given): the Activity in assay [1] came out at 69%; in assay [2] it was 83%; in assay [5] it was 88%.
`CCOc1ccc(OCC2c3ccc(OCC(C)C)cc3CCN2C(=O)c2cccc(F)c2)cc1` (stereo not given): the results for the Activity in assay [1], in assay [2] and in assay [5] were 351%, 309% and 332%, respectively. The Emax in assay [1] is 364%; in assay [2] it was 325%; in assay [5] it was 342%. Further, the 50% effective concentration (EC50) was determined as 2500 nM in assay [3], 3400 nM in assay [6] and 3100 nM in assay [4].
For the compound `CCOc1ccc(OCC2c3ccc(OCC)cc3CCN2C(=O)c2cccc(Cl)c2)cc1` (stereo not given), the Activity is 75% in assay [1], 91% in assay [2] and 104% in assay [5].
In the case of `COc1ccc(OCC2c3ccc(N(C)C)cc3CCN2C(=O)c2cccc(Cl)c2)cc1` (stereo not given), the Activity in assay [1] worked out at 322%; in assay [2], 288%; in assay [5], 127%. The values for the Emax in assay [1] and in assay [2] were 349% and 315%, respectively. The values for the EC50 in assay [6] and in assay [4] were 4400 nM and 4000 nM, respectively.
On to `COc1ccc(OCC2c3ccc(OC(C)C)cc3CCN2C(=O)c2cccc(N)c2)cc1` (stereo not given), for which the values for the Activity in assay [1], in assay [2] and in assay [5] were 107%, 105% and 106%, respectively.
Taken in the same sequence, the figures for `CCOc1ccc(OCC2c3ccc(OC(C)C)cc3CCN2C(=O)c2cccc(C)c2)cc1` (stereo not given) were 43%, 67% and 78%.
`CCOc1ccc(OCC2c3ccc(OCC(C)C)cc3CCN2C(=O)c2cccc(Cl)c2)cc1` (stereo not given): the Activity was determined as 342% in assay [1], 238% in assay [2] and 294% in assay [5]. Besides, the Emax in assay [1] is 351%; in assay [2] it was 242%; in assay [5] it was 293%. Besides, the EC50 in assay [3] was 1000 nM; in assay [6], 1500 nM; in assay [4] it was 1000 nM.
As to `COc1ccc(OCC2c3ccc(OC(C)C)cc3CCN2C(=O)c2cccc([N+](=O)[O-])c2)cc1` (stereo not given), the Activity is 335% in assay [1], 337% in assay [2] and 198% in assay [5]. Besides, the Emax came to 351% in assay [1], 358% in assay [2] and 203% in assay [5]. In addition, the EC50 in assay [3] worked out at 5300 nM; in assay [6] it was 3400 nM; in assay [4], 2800 nM.
For `COc1ccc(OCC2c3ccc(OC(C)C)cc3CCN2C(=O)c2cccc(O)c2)cc1` (stereo not given), the Activity in assay [1] was found to be 105%; in assay [2] it was 117%; in assay [5] it was 98%.
Consider `CCOc1ccc(OCC2c3ccc(OC(C)C)cc3CCN2C(=O)c2ccccc2Cl)cc1` (stereo not given), for which the Activity in assay [1] worked out at 79%; in assay [2], 93%; in assay [5], 67%.
Turning to `COc1cccc(OCC2c3ccc(OC(C)C)cc3CCN2C(=O)c2cccc(Cl)c2)c1` (stereo not given), the Activity in assay [1] was found to be 125%; in assay [2], 132%; in assay [5] it was 99%. The results for the maximum response (Emax) in assay [1] and in assay [2] were 125% and 132%, respectively. Further, the EC50 in assay [6] came out at 5400 nM; in assay [4], 6200 nM.
With `CC(C)Oc1ccc(OCC2c3ccc(OC(C)C)cc3CCN2C(=O)c2cccc(F)c2)cc1` (stereo not given), the values for the Activity in assay [1], in assay [2] and in assay [5] were 103%, 133% and 179%, respectively. For the same compound, the Emax in assay [2] worked out at 135%; in assay [5], 185%. The EC50 in assay [3] worked out at 7100 nM; in assay [4], 2700 nM.
As to `COc1ccc(OCC2c3ccc(OC(C)C)cc3CCN2C(=O)c2ccc(OC)cc2)cc1` (stereo not given), the values for the Activity in assay [1], in assay [2] and in assay [5] were 114%, 138% and 110%, respectively.
Consider `CC(C)Oc1ccc2c(c1)CCN(C(=O)c1cccc(Cl)c1)C2COc1ccc(OC(F)(F)F)cc1` (stereo not given), for which the Activity worked out at 150% in assay [1], 189% in assay [2] and 130% in assay [5]. For the same compound, the Emax in assay [1] amounted to 152%; in assay [2] it was 192%; in assay [5] it was 130%. In addition, the EC50 in assay [3] is 1400 nM; in assay [6] it was 1700 nM; in assay [4] it was 1500 nM.
As for `CCOc1ccc(OCC2c3ccc(OC(C)C)cc3CCN2C(=S)c2cccc(Br)c2)cc1` (stereo not given), the Emax in assay [1] is 135%; in assay [2] it was 166%; in assay [5], 174%. Besides, the values for the EC50 in assay [3], in assay [6] and in assay [4] were 340 nM, 280 nM and 940 nM, respectively.
With `CC(C)Oc1ccc(OCC2c3ccc(OC(C)C)cc3CCN2C(=O)c2cccc(Cl)c2)cc1` (stereo not given), the Activity in assay [1] amounted to 111%; in assay [2] it was 134%; in assay [5], 159%. The Emax came to 138% in assay [2] and 160% in assay [5]. Moreover, the EC50 turned out to be 3800 nM in assay [3] and 1700 nM in assay [4].
Take `CCOc1ccc(OCC2c3ccc(OC(C)C)cc3CCN2C(=O)c2cccc(C(F)(F)F)c2)cc1` (stereo not given): the values for the EC50 in assay [3] and in assay [4] were 2400 nM and 1300 nM, respectively.
Take `CC(C)Oc1ccc(OCC2c3ccc(OC(C)C)cc3CCN2C(=O)c2cccc(C(F)(F)F)c2)cc1` (stereo not given): the Emax in assay [2] worked out at 132%; in assay [5] it was 157%. Further, the EC50 is 1500 nM in assay [3] and 920 nM in assay [4].
In the case of `CCOc1ccc(OCC2c3ccc(OC(C)C)cc3CCN2C(=O)c2cccc(OC)c2)cc1` (stereo not given), the values for the Activity in assay [1], in assay [2] and in assay [5] were 44%, 65% and 89%, respectively.
Consider `CCOc1ccc(OCC2c3ccc(OC(C)C)cc3CCN2C(=O)c2cccc(F)c2)cc1` (stereo not given), for which the Activity in assay [1] was 91%; in assay [2], 104%; in assay [5] it was 147%. Besides, in assay [3], the EC50 was 7200 nM. For the same compound, the Emax in assay [5] turned out to be 152%.
Regarding `CCOc1ccc(OCC2c3ccc(OCC)cc3CCN2C(=O)c2cccc(F)c2)cc1` (stereo not given), the Activity in assay [1] came out at 67%; in assay [2], 77%; in assay [5], 94%.
As to `CCOc1ccc(OCC2c3ccc(OC(C)C)cc3CCN2C(=S)c2cccc(F)c2)cc1` (stereo not given), the maximum response (Emax) in assay [1] turned out to be 159%; in assay [2], 170%; in assay [5], 184%. Besides, the results for the EC50 in assay [3], in assay [6] and in assay [4] were 550 nM, 1200 nM and 1400 nM, respectively.
On to `COc1ccc(OCC2c3ccc(OC(C)C)cc3CCN2C(=O)c2cccc(F)c2)cc1` (stereo not given), for which the EC50 in assay [3] was 36000 nM.
Regarding `CCOc1ccc(OCC2c3ccc(N4CCOCC4)cc3CCN2C(=O)c2cccc(Cl)c2)cc1` (stereo not given), the figures for the Activity in assay [1], in assay [2] and in assay [5] were 104%, 133% and 127%, respectively.
As to `CCOc1ccc(OCC2c3ccc(OC(C)C)cc3CCN2C(=O)c2ccc(F)cc2)cc1` (stereo not given), the Activity in assay [1] is 90%; in assay [2], 107%; in assay [5], 118%.
In the same order, the values of `CCOc1ccc(OCC2c3ccc(OC(C)C)cc3CCN2C(=O)c2cccc(-c3ccccc3)c2)cc1` (stereo not given) are 92%, 92% and 112%.
`COc1ccc(OCC2c3ccc(OC(C)C)cc3CCN2C(=O)c2cccc(C(F)(F)F)c2)cc1` (stereo not given): the EC50 in assay [3] worked out at 6100 nM; in assay [6], 2700 nM; in assay [4], 1700 nM.
For `COc1ccc(OCC2c3ccc(N(C)C)cc3CCN2C(=O)c2cccc(Br)c2)cc1` (stereo not given), the results for the Activity in assay [1], in assay [2] and in assay [5] were 307%, 285% and 99%, respectively. Also, the Emax was 327% in assay [1] and 293% in assay [2]. The EC50 was found to be 3800 nM in assay [6] and 2400 nM in assay [4].
Turning to `COc1ccc(OCC2c3ccc(OCC(C)C)cc3CCN2C(=O)c2cccc(Cl)c2)cc1` (stereo not given), the EC50 in assay [3] is 1500 nM; in assay [6], 1400 nM; in assay [4], 900 nM.
In the case of `CCOc1ccc(OCC2c3ccc(OC(C)C)cc3CCN2C(=O)c2ccc(Cl)cc2)cc1` (stereo not given), the results for the Activity in assay [1], in assay [2] and in assay [5] were 88%, 101% and 112%, respectively.
In the same order, the values of `CCOc1ccc(OCC2c3ccc(OC(C)C)cc3CCN2C(=O)c2ccccc2F)cc1` (stereo not given) are 55%, 68% and 61%.
